The source made the active and inactive calls. The calls are words filed in the database; no cut-off is given here.
Key:
[1] = system: SK-MEL-5; assay: Growth inhibition of human SKMEL5 cells after 48 hrs by SRB assay; type: functional
How it was run: (§1)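 Run at NCI in the 60-human-tumor-cell-line anticancer screen. Each compound was tested at a minimum of five concentrations at 10-fold dilutions.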

[2] = system: SW480; assay: Antiproliferative activity against human SW480 cells after 5 days by MTT assay; conditions: SW480, 120 h
[3] = system: UACC-257; assay: Growth inhibition of human UACC257 cells after 48 hrs by SRB assay; type: functional; conditions: UACC-257, 48 h
How it was run: (§2)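 NCI 60 human tumour cell line in vitro anticancer screen, run at NCI. Compound tested at a minimum of five concentrations in 10-fold dilutions per cell line.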

[4] = system: CAKI-1; assay: Growth inhibition of human CAKI1 cells after 48 hrs by SRB assay; type: functional; conditions: CAKI-1, 48 h; how it was run: as §1
[5] = system: SN12C; assay: Growth inhibition of human SN12C cells after 48 hrs by SRB assay; type: functional; how it was run: as §1
[6] = Growth inhibition of human […] cells after 48 hrs by SRB assay; type: functional; how it was run: as §1
[7] = system: HT-29; assay: Growth inhibition of human HT29 cells after 48 hrs by SRB assay; type: functional; conditions: HT-29, 48 h; how it was run: as §2
[8] = system: UACC-62; assay: Growth inhibition of human UACC62 cells after 48 hrs by SRB assay; type: functional; conditions: UACC-62, 48 h; how it was run: as §2
[9] = system: MDA-MB-231; assay: Growth inhibition of human MDA-MB-231 cells after 48 hrs by SRB assay; type: functional; conditions: MDA-MB-231, 48 h; how it was run: as §2
[10] = system: L929; assay: Antiproliferative activity against mouse L929 cells after 5 days by SRB assay; type: cell-based; conditions: L929, 120 h
[11] = system: SK-MEL-28; assay: Growth inhibition of human SK-MEL28 cells after 48 hrs by SRB assay; type: functional; conditions: SK-MEL-28, 48 h; how it was run: as §2
[12] = system: NCI-H522; assay: Growth inhibition of human NCI-H522 cells after 48 hrs by SRB assay; type: functional; conditions: NCI-H522, 48 h; how it was run: as §2
[13] = system: COLO 205; assay: Growth inhibition of human COLO205 cells after 48 hrs by SRB assay; type: functional; conditions: COLO 205, 48 h; how it was run: as §2
[14] = system: SK-OV-3; assay: Growth inhibition of human SK-OV3 cells after 48 hrs by SRB assay; type: functional; conditions: SK-OV-3, 48 h; how it was run: as §1
[15] = system: NCI-H23; assay: Growth inhibition of human NCIH23 cells after 48 hrs by SRB assay; type: functional; conditions: NCI-H23, 48 h; how it was run: as §2
[16] = system: OVCAR-8; assay: Growth inhibition of human OVACAR8 cells after 48 hrs by SRB assay; type: functional; conditions: OVCAR-8, 48 h; how it was run: as §1
[17] = system: 786-0; assay: Growth inhibition of human 786-0 cells after 48 hrs by SRB assay; type: functional; conditions: 786-0, 48 h; how it was run: as §1
[18] = system: RPMI-8226; assay: Growth inhibition of human RPMI8226 cells after 48 hrs by SRB assay; type: functional; conditions: RPMI-8226, 48 h; how it was run: as §2
[19] = system: Hs-578T; assay: Growth inhibition of human HS578T cells after 48 hrs by SRB assay; type: functional; how it was run: as §2
[20] = system: HCT-15; assay: Growth inhibition of human HCT15 cells after 48 hrs by SRB assay; type: functional; conditions: HCT-15, 48 h; how it was run: as §1
[21] = system: UO-31; assay: Growth inhibition of human UO31 cells after 48 hrs by SRB assay; type: functional; conditions: UO-31, 48 h; how it was run: as §2
[22] = system: A549; assay: Antiproliferative activity against human A549 cells after 5 days by MTT assay; conditions: A549, 120 h
[23] = system: SF-295; assay: Growth inhibition of human SF295 cells after 48 hrs by SRB assay; type: functional; how it was run: as §1
[24] = system: EKVX; assay: Growth inhibition of human EKVX cells after 48 hrs by SRB assay; type: functional; how it was run: as §2
[25] = system: M14; assay: Growth inhibition of human M14 cells after 48 hrs by SRB assay; type: functional; how it was run: as §1
[26] = system: BT-549; assay: Growth inhibition of human BT549 cells after 48 hrs by SRB assay; type: functional; how it was run: as §1
[27] = system: Malme-3M; assay: Growth inhibition of human MALME-3M cells after 48 hrs by SRB assay; type: functional; how it was run: as §2
[28] = system: TK-10; assay: Growth inhibition of human TK10 cells after 48 hrs by SRB assay; type: functional; conditions: TK-10, 48 h; how it was run: as §2
[29] = system: ACHN; assay: Growth inhibition of human ACHN cells after 48 hrs by SRB assay; type: functional; how it was run: as §2
[30] = system: RXF 393; assay: Growth inhibition of human RFX393 cells after 48 hrs by SRB assay; type: functional; conditions: RXF 393, 48 h; how it was run: as §1
[31] = system: PC-3; assay: Growth inhibition of human PC3 cells after 48 hrs by SRB assay; type: functional; conditions: PC-3, 48 h; how it was run: as §2
[32] = system: U-251; assay: Growth inhibition of human U251 cells after 48 hrs by SRB assay; type: functional; conditions: U-251, 48 h; how it was run: as §1
[33] = Antiproliferative activity against human KB31 cells after 5 days by MTT assay; conditions: KB 3-1, 120 h
[34] = system: NCI/ADR-RES; assay: Growth inhibition of human NCI/ADR-RES cells after 48 hrs by SRB assay; type: functional; how it was run: as §2
[35] = (§3) Growth inhibition of human […] cells after 48 hrs by SRB assay; type: functional; how it was run: as §1
[36] = system: MDA-MB235; assay: as §3; type: functional; how it was run: as §1
[37] = Toxicity in brine shrimp after 24 hrs; type: organism-based; conditions: artemia, in vivo; read-out: LD50
[38] = system: DU-145; assay: Growth inhibition of human DU145 cells after 48 hrs by SRB assay; type: functional; how it was run: as §1
[39] = system: OVCAR-5; assay: Growth inhibition of human OVACAR5 cells after 48 hrs by SRB assay; type: functional; conditions: OVCAR-5, 48 h; how it was run: as §1
[40] = read-out: Log LC50 (the source's name) (converted)

COC(=O)C1=CO[C@@H]2O[C@H]3/C(=C\c4ccc(O)cc4)C(=O)O[C@]34C=C[C@H]1[C@H]24 [PRISMATOMERIN]
Activity [1]: inactive | GI50 ([1]; SK-MEL-5, 48 h): < 0.01 µM | TGI ([1]; SK-MEL-5, 48 h, read-out: Log TGI (converted)): 0.186 µM | IC50 [2]: 0.06 µM | GI50 [3]: 0.145 µM | CC50 [3, 40]: 10 µM | GI50 [4]: 0.126 µM | CC50 [4, 40]: 8.71 µM | TGI ([4]; read-out: Log TGI (converted)): 0.501 µM | GI50 [5]: 0.174 µM | CC50 [5, 40]: 0.813 µM | TGI ([5]; read-out: Log TGI (converted)): 0.38 µM | GI50 [6]: 1.95 µM | CC50 [6, 40]: 24.5 µM | TGI ([6]; read-out: Log TGI (converted)): 5.37 µM | GI50 [7]: 0.107 µM | CC50 [7, 40]: > 100 µM | GI50 [8]: 0.437 µM | CC50 [8, 40]: 0.575 µM | GI50 [9]: 0.162 µM | CC50 [9, 40]: 0.851 µM | IC50 [10]: 0.21 µM | GI50 [11]: 0.316 µM | CC50 [11, 40]: > 100 µM | GI50 [12]: 0.186 µM | CC50 [12, 40]: 1.35 µM | GI50 [13]: 0.537 µM | CC50 [13, 40]: > 100 µM | GI50 [14]: 0.912 µM | CC50 [14, 40]: > 100 µM | TGI ([14]; read-out: Log TGI (converted)): 3.16 µM | GI50 [15]: 0.186 µM | CC50 [15, 40]: 0.933 µM | GI50 [16]: 0.174 µM | CC50 [16, 40]: 2.24 µM | TGI ([16]; read-out: Log TGI (converted)): 0.501 µM | GI50 [17]: 0.0195 µM | CC50 [17, 40]: 0.55 µM | TGI ([17]; read-out: Log TGI (converted)): 0.195 µM | GI50 [18]: < 0.01 µM | CC50 [18, 40]: > 100 µM | GI50 [19]: 0.257 µM | CC50 [19, 40]: > 100 µM | GI50 [20]: 0.162 µM | CC50 [20, 40]: 3.8 µM | TGI ([20]; read-out: Log TGI (converted)): 0.575 µM | GI50 [21]: 0.12 µM | CC50 [21, 40]: 0.813 µM | IC50 [22]: 1.41 µM | Activity [23]: inactive | GI50 ([23]; SF-295, 48 h): 0.589 µM | GI50 [24]: 0.355 µM | CC50 [24, 40]: 40.7 µM | Activity [25]: inactive | GI50 ([25]; M14, 48 h): 0.162 µM | Activity [26]: inactive | GI50 ([26]; BT-549, 48 h): 0.151 µM | GI50 [27]: 0.135 µM | CC50 [27, 40]: 4.68 µM | GI50 [28]: 0.288 µM | CC50 [28, 40]: 3.98 µM | GI50 [29]: < 0.01 µM | CC50 [29, 40]: 2.09 µM | GI50 [30]: < 0.01 µM | CC50 [30, 40]: 0.661 µM | TGI ([30]; read-out: Log TGI (converted)): 0.162 µM | GI50 [31]: 0.17 µM | CC50 [31, 40]: 3.02 µM | GI50 [32]: 0.295 µM | CC50 [32, 40]: 60.3 µM | TGI ([32]; read-out: Log TGI (converted)): 0.955 µM | IC50 [33]: 0.41 µM | GI50 [34]: 0.17 µM | CC50 [34, 40]: 17.4 µM | GI50 [35]: 0.2 µM | Activity [36]: inactive | LC50 at 24 h [37]: 0.195 µM | Activity [38]: inactive | GI50 ([38]; DU-145, 48 h): 0.115 µM | GI50 [39]: 0.257 µM | CC50 [39, 40]: 0.813 µM | TGI ([39]; read-out: Log TGI (converted)): 0.407 µM

From ChEMBL document CHEMBL1141258, “Prismatomerin, a new iridoid from Prismatomeris tetrandra. Structure elucidation, determination of absolute configuration, and cytotoxicity” (J Nat Prod, 2007)
